# Laboratory results from ChEMBL document CHEMBL2034950, “Sphingolipid analogues inhibit development of malaria parasites” (ACS Med Chem Lett, 2012).
# Active and inactive are the calls of the source. No cut-off for these calls is given here.
# Legend:
# Plasmodium falciparum [1] = test: Antimalarial activity against chloroquine-resistant Plasmodium falciparum W2 infected in O-positive human RBC assessed as [3H]-hypoxanthine incorporation after 48 hrs by scintillation counting; assay type: functional, organism-based
# In short: (§1)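 Growth inhibition in vitro by [3H]-hypoxanthine uptake in parasitized RBCs; dose-response runs to derive IC50.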
# Plasmodium falciparum [2] = test: Antimalarial activity against chloroquine-sensitive Plasmodium falciparum D6 infected in O-positive human RBC assessed as [3H]-hypoxanthine incorporation after 48 hrs by scintillation counting; assay type: functional, organism-based; in short: as §1
# Plasmodium knowlesi = test: Antimalarial activity against Plasmodium knowlesi infected in rhesus monkey RBC assessed as [3H]-hypoxanthine incorporation after 12 hrs by scintillation counting; assay type: functional, organism-based
# In short: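 Dose-response assay of in vitro parasite growth and replication in red blood cells, read as [³H]-hypoxanthine uptake. IC50 values were derived, with the error given as standard deviation.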
# [3] = Cytotoxicity against human HFF1 cells at 10 uM after 72 hrs by SRB assay; assay type: cell-based; settings: hff-1, 72 h
# In short: (§2)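 Human foreskin fibroblasts (HFF-1) were seeded at 20,000 cells per plate, incubated with compound at 10 or 50 μM for 72 h, and read by sulforhodamine B assay.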
# [4] = Cytotoxicity against human HFF1 cells at 50 uM after 72 hrs by SRB assay; assay type: cell-based; settings: hff-1, 72 h; in short: as §2
# Plasmodium falciparum [5] = test: Antimalarial activity against chloroquine-resistant Plasmodium falciparum W2 infected in O-positive human RBC assessed as [3H]-hypoxanthine incorporation after 48 hrs by scintillation counting in presence of BSA; assay type: functional, organism-based
# Plasmodium falciparum [6] = test: Antimalarial activity against chloroquine-sensitive Plasmodium falciparum D6 infected in O-positive human RBC assessed as [3H]-hypoxanthine incorporation after 48 hrs by scintillation counting in presence of BSA; assay type: functional, organism-based
# [7] = Cmax in mouse RBC at 30 mg/kg, po QD; assay type: ADME, organism-based, Erythrocyte; set-up: dose 30 mg/kg, route oral; settings: red blood cells (RBC)
# In short: (§3)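 Mice were dosed orally once daily at 30 mg/kg for five days. Drug levels were followed over time in plasma and in red blood cells on day 1 and on day 5 of dosing.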
# [8] = Half life in mouse RBC at 30 mg/kg, po QD; assay type: ADME, organism-based, Erythrocyte; set-up: dose 30 mg/kg, route oral; settings: red blood cells (RBC); in short: as §3
# [9] = Apparent volume of distribution during terminal phase in mouse RBC at 30 mg/kg, po QD; assay type: ADME, organism-based, Erythrocyte; set-up: dose 30 mg/kg, route oral; settings: red blood cells (RBC), read-out: Vz/F; in short: as §3
# [10] = AUC (0 to infinity) in mouse RBC at 30 mg/kg, po QD; assay type: ADME, organism-based, Erythrocyte; set-up: time infinity, dose 30 mg/kg, route oral; settings: red blood cells (RBC); in short: as §3
# [11] = Tmax in mouse plasma at 30 mg/kg, po QD; assay type: ADME, organism-based; set-up: dose 30 mg/kg, route oral; in short: as §3
# [12] = Cmax in mouse plasma at 30 mg/kg, po QD; assay type: ADME, organism-based; set-up: dose 30 mg/kg, route oral; in short: as §3
# [13] = Half life in mouse plasma at 30 mg/kg, po QD; assay type: ADME, organism-based; set-up: dose 30 mg/kg, route oral; in short: as §3
# Plasma = test: Apparent volume of distribution during terminal phase in mouse plasma at 30 mg/kg, po QD; assay type: ADME, organism-based; set-up: dose 30 mg/kg, route oral; settings: in vivo; in short: as §3
# [14] = AUC (0 to infinity) in mouse plasma at 30 mg/kg, po QD; assay type: ADME, organism-based; set-up: time infinity, dose 30 mg/kg, route oral; in short: as §3
# [15] = Ratio of drug uptake in mouse RBC to mouse plasma at 30 mg/kg, po QD; assay type: ADME, organism-based; set-up: dose 30 mg/kg, route oral; settings: red blood cells (RBC) / plasma; in short: as §3
# Plasmodium falciparum [16] = test: Antimalarial activity against chloroquine-resistant Plasmodium falciparum W2 infected in O-positive human RBC assessed as aberrant form of ring-stage parasites at 546.94 ng/mL after 28 to 48 hrs by Giemsa staining-based microscopic analysis; assay type: functional, organism-based
# Plasmodium falciparum [17] = test: Antimalarial activity against chloroquine-resistant Plasmodium falciparum W2 infected in O-positive human RBC assessed as aberrant form of trophozoite-stage parasites at 546.94 ng/mL after 28 to 48 hrs by Giemsa staining-based microscopic analysis; assay type: functional, organism-based
# Plasmodium falciparum [18] = test: Antimalarial activity against chloroquine-resistant Plasmodium falciparum W2 infected in O-positive human RBC assessed as parasitemia at 546.94 ng/mL after 48 hrs by Giemsa staining-based microscopic analysis; assay type: functional
# Plasmodium falciparum [19] = test: Antimalarial activity against chloroquine-resistant Plasmodium falciparum W2 infected in O-positive human RBC assessed as ring-stage parasites at 546.94 ng/mL after 48 hrs by Giemsa staining-based microscopic analysis (reference value: 87.9%); assay type: functional
# Plasmodium falciparum [20] = test: Antimalarial activity against chloroquine-resistant Plasmodium falciparum W2 infected in O-positive human RBC assessed as trophozoite-stage parasites at 546.94 ng/mL after 48 hrs by Giemsa staining-based microscopic analysis (reference value: 4.2%); assay type: functional
# Plasmodium falciparum [21] = test: Antimalarial activity against chloroquine-resistant Plasmodium falciparum W2 infected in O-positive human RBC assessed as schizont-stage parasites at 546.94 ng/mL after 48 hrs by Giemsa staining-based microscopic analysis (reference value: 8.05%); assay type: functional
SMILES,IC50 (Plasmodium falciparum [1]),IC50 (Plasmodium falciparum [2]),IC50 (Plasmodium knowlesi),Activity [3],Activity [4],IC50 (Plasmodium falciparum [5]),IC50 (Plasmodium falciparum [6]),also measured
CCCCCCCCCCCCC[C@H](O)C[C@H](O)[C@H](C)N(C)C,4.4 µM,7 µM,6.8 µM,Non-toxic,Toxic,,,
CCCCCCCCCCCCC[C@H](O)C[C@@H](O)[C@H](C)N,9.2 µM,17.8 µM,20.3 µM,Non-toxic,Toxic,,,
CCCCCCCC(F)(F)CCCCC[C@H](O)C[C@H](O)[C@H](C)NC,2.4 µM,7.3 µM,,Non-toxic,Toxic,,,
CCCCCCCCCCCCC[C@H](O)C[C@@H](O)[C@H](C)NC,8.1 µM,14.6 µM,,Non-toxic,Toxic,,,
CCCCCCCCCCCCC[C@H](O)C[C@H](O)C(C)(C)NC (racemic),,,,,,0.25 µM,0.7 µM,
CCCCCCCCCCCCCC(O)C/C(=N\O)C(C)(C)N (racemic),,,,,,10 µM,7.44 µM,
"O[C@@H](c1cc(C(F)(F)F)nc2c(C(F)(F)F)cccc12)[C@H]1CCCCN1 (relative stereo) [(S,R)-MEFLOQUINE]",,,0.04 µM,,,0.0004 µM,,
CCCCCCCCCCCCC[C@@H](O)C[C@H](O)[C@H](C)N,8.2 µM,12.7 µM,17.6 µM,Non-toxic,Toxic,,,
CCCCCCCC(F)(F)CCCCC[C@H](O)C[C@H](O)[C@H](C)N,5.6 µM,12.7 µM,,Non-toxic,Toxic,,,
CCCCCCCCCCCCCC(O)CC(=O)C(C)(C)N (racemic),,,,,,2.6 µM,2.5 µM,
CCCCCCCCCCCCC[C@@H](O)C[C@H](O)C(C)(C)N (racemic),,,,,,7.4 µM,4.1 µM,
CCCCCCCCCCCCC[C@@H](O)C[C@H](O)C1(N)CC1 (racemic),,,,,,7.2 µM,11.2 µM,
CCCCCCCCCCCCC[C@H](O)C[C@H](O)C(C)(C)N (racemic),,,,,,4.7 µM,5.2 µM,
CCCCCCCCCCCCC[C@H](O)C[C@H](O)C1(N)CC1 (racemic),,,,,,9.9 µM,5.5 µM,
CCCCCCCCCCCCCCCC(=O)N[C@@H](C)[C@@H](O)C[C@@H](O)CCCCCCCCCCCCC,,,,Non-toxic,Toxic,,,Activity (Plasmodium falciparum [1]): inactive; Activity (Plasmodium falciparum [2]): inactive; Activity (Plasmodium knowlesi): inactive
CCCCCCCCCCCCC[C@H](O)C[C@H](O)[C@H](C)NC(C)=O,13.1 µM,11.1 µM,,Non-toxic,Toxic,,,Activity (Plasmodium knowlesi): inactive
CCCCCCCCCCCCC[C@H](O)C[C@H](O)[C@H](C)N [ENIGMOL],7.4 µM,12.6 µM,10.5 µM,Non-toxic,Toxic,9.2 µM,5.3 µM,Cmax [7]: 3300 nM; half-life [8]: 8.9 h; Vd/F [9]: 25 L/kg; AUC(0-inf) [10]: 50.7 µM·h; Tmax [11]: 2 h; Cmax [12]: 1100 nM; half-life [13]: 10.7 h; Vz/F (Plasma): 4.4 L/kg; AUC(0-inf) [14]: 14.4 µM·h; Kp [15]: 3
CCCCCCCCCCCCC[C@H](O)C[C@H](O)[C@@H]1CCCN1,4.4 µM,9.7 µM,6.3 µM,Non-toxic,Toxic,,,
CCCCCCCCCCCCC[C@H](O)C[C@H](O)[C@H](C)NC,1.6 µM,4.7 µM,1.7 µM,Non-toxic,Toxic,0.9 µM,1.7 µM,Activity (Plasmodium falciparum [16]): Active; Activity (Plasmodium falciparum [17]): Active; Activity (Plasmodium falciparum [18]): 1.3%; Activity (Plasmodium falciparum [19]): 41.9%; Activity (Plasmodium falciparum [20]): 39.2%; Activity (Plasmodium falciparum [21]): 18.9%
